Results reported in ChEMBL document CHEMBL1649062, “Integration of lead optimization with crystallography for a membrane-bound ion channel target: discovery of a new class of AMPA receptor positive allosteric modulators” (J Med Chem, 2011).
Converted amounts (≈) assume the structure as drawn. The source made the active and inactive calls.

Columns and labels:
Glutamate receptor 2 [1] = molecular target: T1, Glutamate receptor 2 (Homo sapiens, UniProt P42262); experiment: Allosteric modulation of human recombinant GluA2 receptor flip isoform expressed in HEK293 cells at 100 nM by whole cell patch-clamp electrophysiology; type: cell-based
T1 sequence (P42262 whole entry, canonical isoform): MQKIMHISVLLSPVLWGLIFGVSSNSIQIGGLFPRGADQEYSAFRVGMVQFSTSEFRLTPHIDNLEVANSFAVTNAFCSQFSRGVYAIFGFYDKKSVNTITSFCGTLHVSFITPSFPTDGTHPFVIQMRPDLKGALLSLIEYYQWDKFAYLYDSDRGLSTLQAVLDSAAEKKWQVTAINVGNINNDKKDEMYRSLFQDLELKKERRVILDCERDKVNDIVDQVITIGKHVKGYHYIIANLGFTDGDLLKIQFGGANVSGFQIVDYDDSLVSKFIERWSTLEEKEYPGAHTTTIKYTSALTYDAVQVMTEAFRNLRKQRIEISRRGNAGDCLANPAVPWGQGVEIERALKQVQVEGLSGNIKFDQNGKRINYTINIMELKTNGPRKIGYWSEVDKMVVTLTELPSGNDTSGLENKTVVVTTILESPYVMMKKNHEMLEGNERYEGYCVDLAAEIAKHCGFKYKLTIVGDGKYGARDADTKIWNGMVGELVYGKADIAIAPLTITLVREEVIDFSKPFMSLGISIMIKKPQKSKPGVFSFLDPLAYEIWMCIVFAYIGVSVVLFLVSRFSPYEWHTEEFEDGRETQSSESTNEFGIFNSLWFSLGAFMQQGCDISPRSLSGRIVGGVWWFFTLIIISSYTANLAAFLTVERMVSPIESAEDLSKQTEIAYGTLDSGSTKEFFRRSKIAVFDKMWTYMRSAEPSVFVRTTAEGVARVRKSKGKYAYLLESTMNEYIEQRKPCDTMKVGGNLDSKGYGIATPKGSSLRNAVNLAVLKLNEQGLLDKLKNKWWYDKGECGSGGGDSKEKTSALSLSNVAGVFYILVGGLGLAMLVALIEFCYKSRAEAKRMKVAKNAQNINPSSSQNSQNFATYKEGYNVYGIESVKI
Summary of the method: (§1)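 Perforated-patch (amphotericin B) voltage clamp of HEK293 cells stably expressing human GluA2 flip (unedited) homotetramers, held at -60 mV. Extracellular solution in mM: 140 NaCl, 2 KCl, 1 MgCl2, 2 CaCl2, 12 HEPES, 10 D-glucose, pH 7.35. Currents evoked by 1 mM glutamate; compound at 100 nM or 10 μM. Read-out is percent increase in charge transfer (area under curve).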

[2] = Oral bioavailability in Gottingen minipig at 1 mg/kg; type: ADME, organism-based, Sus scrofa; details: pig, in vivo
Summary of the method: (§2)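 Male animals, n = 3 per species, given single iv and oral doses: Sprague-Dawley rat 2.5 iv / 3 po mg/kg; beagle dog 0.25 / 0.5; Göttingen minipig 0.5 / 1; cynomolgus monkey 0.25 / 1. Blood sampled; Vss from iv; bioavailability and Vss as mean [range]; Tmax as median [range].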

[3] = Clearance in Swiss Beagle dog at 0.25 mg/kg, iv and 0.5 mg/kg, po; type: ADME, organism-based, Canis lupus familiaris; details: in vivo
Summary of the method: (§3)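 Male animals, n = 3 per species, given single iv and oral doses. Values are mean and range. Blood clearance is also expressed as % of liver blood flow, taken as (mL/min)/kg: rat 85, dog 31, minipig 30, cynomolgus monkey 44.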

[4] = Cmax in Swiss Beagle dog at 0.5 mg/kg, po; type: ADME, organism-based, Canis lupus familiaris; parameters: dose 0.5 mg/kg, route oral; details: in vivo
[5] = Clearance in cynomolgus monkey at 0.25 mg/kg, iv and 1 mg/kg, po; type: ADME, organism-based, Macaca fascicularis; details: in vivo; summary of the method: as §3
Cytochrome P450 2D6 = Cytochrome P450 2D6 (Homo sapiens, UniProt P10635); experiment: Inhibition of human CYP2D6 by fluorescence assay; type: ADME
Sequence of Cytochrome P450 2D6 (P10635 whole entry): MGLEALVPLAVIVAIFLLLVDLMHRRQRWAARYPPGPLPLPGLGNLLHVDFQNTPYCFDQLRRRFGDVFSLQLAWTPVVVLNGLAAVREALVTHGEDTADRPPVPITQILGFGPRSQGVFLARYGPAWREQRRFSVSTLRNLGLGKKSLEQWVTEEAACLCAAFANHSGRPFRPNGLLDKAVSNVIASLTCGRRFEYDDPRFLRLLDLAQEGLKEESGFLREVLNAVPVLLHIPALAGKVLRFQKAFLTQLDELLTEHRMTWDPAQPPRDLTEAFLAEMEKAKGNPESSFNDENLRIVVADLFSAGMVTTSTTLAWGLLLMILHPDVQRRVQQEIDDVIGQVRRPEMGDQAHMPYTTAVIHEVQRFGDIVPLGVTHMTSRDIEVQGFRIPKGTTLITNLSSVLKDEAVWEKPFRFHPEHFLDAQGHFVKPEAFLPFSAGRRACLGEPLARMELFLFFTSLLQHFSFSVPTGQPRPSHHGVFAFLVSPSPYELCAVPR
Summary of the method: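 Recombinant human CYP bactosomes (0.1 mg/mL) in 50 mM potassium phosphate pH 7.4, preincubated 10 min at 37 °C with test compound (0.1-10 μM, 7 concentrations) and fluorogenic substrate. Substrates: ethoxyresorufin 0.5 μM (1A2), FCA 50 μM (2C9), BMC 10 μM (2C19), MMC 10 μM (2D6), DEF 1 μM or 7-BQ 25 μM (3A4). Reaction started with NADPH regenerating system; metabolite formation read over 10 min. IC50 from percent of control rate; miconazole control; triplicate.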

[6] = Kinetic solubility of the compound in phosphate buffered saline of pH 7.4; type: physicochemical
Summary of the method: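 Kinetic solubility: 10 mM DMSO stock, 5 μL diluted to 100 μL with pH 7.4 phosphate-buffered saline, equilibrated 1 h at room temperature, filtered, filtrate quantified by calibrated flow-injection chemiluminescent nitrogen detection.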

Glutamate receptor 2 [7] = molecular target: T1, Glutamate receptor 2; experiment: Allosteric modulation of human recombinant GluA2 receptor flip isoform expressed in HEK293 cells at 10 uM by whole cell patch-clamp electrophysiology; type: cell-based; summary of the method: as §1
[8] = molecular target: Glutamate receptor 2 (Rattus norvegicus) (UniProt P19491); experiment: Allosteric modulation of GluA2 receptor flip isoform in rat hippocampal neuron at 10 nM by whole cell patch-clamp electrophysiology; details: Hippocampus
Sequence of Glutamate receptor 2 (Rattus norvegicus) (P19491 whole entry, canonical isoform): as the sequence (P42262 whole entry, canonical isoform) above, with M191T, T291A, R764G, A852P counted along it
Summary of the method: (§4)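 Rat cultured hippocampal neurons; 30 μM AMPA applied for 2 s, with compound co-applied at 10 nM or 10 μM. Read-out is the increase in charge transfer, taken as the area under the current curve.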

[9] = Tmax in cynomolgus monkey at 1 mg/kg, po; type: ADME, organism-based, Macaca fascicularis; parameters: dose 1 mg/kg, route oral; details: in vivo; summary of the method: as §2
[10] = Tmax in Swiss Beagle dog at 0.5 mg/kg, po; type: ADME, organism-based, Canis lupus familiaris; parameters: dose 0.5 mg/kg, route oral; details: in vivo; summary of the method: as §2
[11] = Clearance in Gottingen minipig at 0.5 mg/kg, iv and 1 mg/kg, po; type: ADME, organism-based, Sus scrofa; details: pig, in vivo; summary of the method: as §3
in vivo [12] = details: Sprague-Dawley, rat, po, 3 mg/kg
[13] = Plasma protein binding in rat at 3 mg/kg, po; type: ADME, organism-based; parameters: dose 3 mg/kg, route oral; details: read-out: PPB (converted)
[14] = Cmax in Sprague-Dawley rat at 3 mg/kg, po; type: ADME, organism-based; parameters: dose 3 mg/kg, route oral; details: in vivo
[15] = molecular target: Voltage-gated inwardly rectifying potassium channel KCNH2 (Homo sapiens, UniProt Q12809); experiment: Inhibition of human ERG at 10 uM
Sequence of Voltage-gated inwardly rectifying potassium channel KCNH2 (Q12809 whole entry): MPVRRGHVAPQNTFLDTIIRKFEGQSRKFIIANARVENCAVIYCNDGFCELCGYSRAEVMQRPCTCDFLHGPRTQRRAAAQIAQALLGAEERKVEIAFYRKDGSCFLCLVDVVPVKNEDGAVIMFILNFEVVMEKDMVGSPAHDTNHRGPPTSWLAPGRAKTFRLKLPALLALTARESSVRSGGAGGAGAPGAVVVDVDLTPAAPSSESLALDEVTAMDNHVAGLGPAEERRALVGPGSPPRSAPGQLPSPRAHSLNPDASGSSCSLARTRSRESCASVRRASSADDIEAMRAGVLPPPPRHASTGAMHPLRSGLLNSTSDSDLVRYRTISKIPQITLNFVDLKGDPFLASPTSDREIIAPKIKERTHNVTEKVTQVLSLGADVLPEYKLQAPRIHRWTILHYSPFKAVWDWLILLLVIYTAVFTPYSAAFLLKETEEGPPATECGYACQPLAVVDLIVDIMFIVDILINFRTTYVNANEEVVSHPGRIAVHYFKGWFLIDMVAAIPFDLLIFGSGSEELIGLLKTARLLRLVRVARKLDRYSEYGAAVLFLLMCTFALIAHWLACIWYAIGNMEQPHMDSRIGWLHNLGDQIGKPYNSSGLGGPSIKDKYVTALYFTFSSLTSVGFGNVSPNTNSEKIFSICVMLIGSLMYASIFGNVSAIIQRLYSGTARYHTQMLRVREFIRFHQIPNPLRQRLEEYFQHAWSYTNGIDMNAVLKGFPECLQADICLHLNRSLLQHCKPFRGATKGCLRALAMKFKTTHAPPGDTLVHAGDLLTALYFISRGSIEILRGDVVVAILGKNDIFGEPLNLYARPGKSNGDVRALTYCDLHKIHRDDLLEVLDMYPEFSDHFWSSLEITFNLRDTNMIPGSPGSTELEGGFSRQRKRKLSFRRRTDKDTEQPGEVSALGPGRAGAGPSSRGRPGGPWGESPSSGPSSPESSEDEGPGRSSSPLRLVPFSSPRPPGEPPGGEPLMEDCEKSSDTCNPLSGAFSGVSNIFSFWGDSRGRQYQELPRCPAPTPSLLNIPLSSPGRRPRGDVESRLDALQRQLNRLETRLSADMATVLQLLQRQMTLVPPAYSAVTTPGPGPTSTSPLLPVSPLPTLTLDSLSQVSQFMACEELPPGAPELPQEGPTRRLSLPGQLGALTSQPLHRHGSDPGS
Summary of the method: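 hERG tail current recorded from stably transfected cells, compound at a nominal 10 μM (stated as 3.6 μg/mL).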

in vivo [16] = details: rat, brain and blood, po, 3 mg/kg
Hepatocyte = experiment: Intrinsic clearance in cryopreserved human hepatocytes assessed per gram of tissue; type: ADME, cell-based, Liver
Summary of the method: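 Cryopreserved hepatocytes at 70 000 cells/mL; intrinsic clearance expressed per gram of liver; single determination (human also n = 3).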

Brain [17] = experiment: Drug level in Lister Hooded rat assessed per gram of tissue at 0.1 mg/kg, ip; type: ADME, organism-based; parameters: dose 0.1 mg/kg, route intraperitoneal; details: in vivo
Summary of the method: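 Male Lister Hooded rats (n = 9-12/group) tested for reversal of a 24 h delay-induced deficit in novel object recognition. Significant doses flagged. Brain concentrations measured in the study animals at the end of the test.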

Brain [18] = experiment: Drug level in Lister Hooded rat assessed per gram of tissue at 30 mg/kg, ip; type: ADME, organism-based; parameters: dose 30 mg/kg, route intraperitoneal; details: in vivo
Summary of the method: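 Male Lister Hooded rats pretreated 30 min before the maximal electroshock threshold test with compound or saline vehicle; picrotoxin served as positive control. Corneal current applied, CC50 about 60-70 mA, 0.1 ms. Brain levels measured in satellite rats sampled immediately after testing.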

[19] = Oral bioavailability in cynomolgus monkey at 1 mg/kg; type: ADME, organism-based, Macaca fascicularis; details: in vivo; summary of the method: as §2
Rattus norvegicus = experiment: Cognitive enhancing effect in Wistar rat assessed as reversal of scopolamine-induced amnesic deficit at 10 to 30 mg/kg, ip by passive avoidance test
[20] = molecular target: Glutamate receptor 2 (Rattus norvegicus) (UniProt P19491); experiment: Allosteric modulation of GluA2 receptor flip isoform in rat hippocampal neuron at 10 uM by whole cell patch-clamp electrophysiology; type: tissue-based; details: Hippocampus; summary of the method: as §4
[21] = Intrinsic clearance in cryopreserved rhesus monkey hepatocytes assessed per gram of tissue; type: ADME, Macaca mulatta, Liver, Hepatocyte
[22] = Volume of distribution at steady state in Gottingen minipig at 0.5 mg/kg, iv and 1 mg/kg, po; type: ADME, organism-based, Sus scrofa; details: pig, in vivo, read-out: Vdss; summary of the method: as §2
[23] = Half life in Gottingen minipig at 0.5 mg/kg, iv; type: ADME, organism-based, Sus scrofa; parameters: dose 0.5 mg/kg, route intravenous; details: pig, in vivo; summary of the method: as §3

For `O=C(c1ccc(-n2nc(C(F)(F)F)c3c2CCCC3)cc1)N1CCCC1`, which Activity (Glutamate receptor 2 [1]) is on record?
The Activity was 21%.

What about the bioavailability [2] of the same compound?
Its bioavailability is 13%.

What about the clearance [3] of the same compound?
The clearance was 32 mL/min/kg.

And the Cmax [4]?
Its Cmax is 14 ng/mL.

What about the clearance [5] of the same compound?
Its clearance is 38 mL/min/kg.

What about the IC50 (Cytochrome P450 2D6) of the same compound?
Its IC50 is 6 µM.

And the solubility kinetic [6]?
Its solubility kinetic is 133 µg/mL (≈ 366 µM).

And the Activity (Glutamate receptor 2 [7])?
The Activity was 600%.

What about the Activity [8] of the same compound?
Its Activity is 37%.

And the Tmax [9]?
The Tmax was 1 h.

What about the Tmax [10] of the same compound?
The Tmax was 0.6 h.

What about the clearance [11] of the same compound?
The clearance was 23 mL/min/kg.

What about the bioavailability (in vivo [12]) of the same compound?
Its bioavailability is 54%.

And the fraction unbound [13]?
Its fraction unbound is 0.01.

And the Cmax [14]?
Its Cmax is 245 ng/mL.

What about the “inhibition (INH)” value [15] of the same compound?
Its value is “Not Active”.

What about the Kp (in vivo [16]) of the same compound?
Its Kp is 1.5.

What about the CL (Hepatocyte) of the same compound?
The CL was 1.2 mL/min/g.

What about the Drug uptake (Brain [17]) of the same compound?
The Drug uptake was 9 ng/g.

And the Drug uptake (Brain [18])?
Its Drug uptake is 4686 ng/g.

What about the bioavailability [19] of the same compound?
Its bioavailability is 2%.

What about the Activity (Rattus norvegicus) of the same compound?
The Activity was “Active”.

And the Activity [20]?
Its Activity is 62%.

And the CL [21]?
Its CL is > 50 mL/min/g.

What about the Vd [22] of the same compound?
Its Vd is 3.2 L/kg.

And the half-life [23]?
The half-life was 1.6 h.
